These results are taken from ChEMBL document CHEMBL1122955, “Synthesis and dihydropteridine reductase inhibitory effects of potential metabolites of the neurotoxin 1-methyl-4-phenyl-1,2,3,6-tetrahydropyridine” (J Med Chem, 1985).

pIC50, pKi: −log10 of the molar value.

As usually defined, the pKi is −log10 of the Ki, conventionally taken in molar units. High values mean a low Ki, low ones a high Ki.

The target of test [1] is T1, Dihydropteridine reductase (Rattus norvegicus, UniProt P11348).
T1 sequence (P11348 whole entry): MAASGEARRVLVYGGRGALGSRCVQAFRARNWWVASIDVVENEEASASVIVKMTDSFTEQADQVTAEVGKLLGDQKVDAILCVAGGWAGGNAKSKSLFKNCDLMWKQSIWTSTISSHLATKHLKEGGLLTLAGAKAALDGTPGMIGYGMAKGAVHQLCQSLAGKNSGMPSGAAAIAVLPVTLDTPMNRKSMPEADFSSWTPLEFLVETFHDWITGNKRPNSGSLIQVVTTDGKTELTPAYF
In words: Inhibitory activity against rat striatal synaptosomes Dihydropteridine reductase (DHPR). Type of test: subcellular, Brain. The note with it: read-out: I50. The procedure, abridged: (§1)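 DHPR from human liver (6 mU, 60 ng protein) or rat striatal synaptosomes (6.5 mU, 75 μg twice-washed P₂ protein), preincubated 10 min at 25 °C with at least six inhibitor concentrations. Residual activity measured with 50 μM qDMPH₂ and 50 μM NADH by decrease in NADH absorbance at 340 nm; I₅₀ = concentration giving 50% inhibition.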

In test [2] the target is T2, Dihydropteridine reductase (Homo sapiens, UniProt P09417).
T2 sequence (P09417 whole entry): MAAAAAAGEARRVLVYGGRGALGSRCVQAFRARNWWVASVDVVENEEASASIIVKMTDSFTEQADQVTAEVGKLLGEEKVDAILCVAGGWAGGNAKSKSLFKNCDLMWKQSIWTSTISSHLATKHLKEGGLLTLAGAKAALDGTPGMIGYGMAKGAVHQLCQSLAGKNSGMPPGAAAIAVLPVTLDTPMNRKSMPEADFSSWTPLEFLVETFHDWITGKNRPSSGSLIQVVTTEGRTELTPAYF
Put plainly: Inhibitory activity against human liver Dihydropteridine reductase (DHPR). The note with it: read-out: I50. In a few lines:
as §1

For test [3], the target named is T1, Dihydropteridine reductase. Put plainly: Noncompetitive Inhibitory activity against rat striatal synaptosomal DHPR enzyme.
Test [4] concerns the target T1, Dihydropteridine reductase. In words: Inhibitory activity against rat striatal synaptosomes […] using 10 uM qBH2 and 50 uM NADH assays. Format: subcellular, Brain. The note with it: read-out: I50. In a few lines:
(§2)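 Human liver or rat striatal synaptosomal DHPR, preincubated 10 min at 25 °C with inhibitor. Activity then assayed using natural substrate (6R)-dihydrobiopterin (qBH₂) at 10 μM with 50 μM NADH, followed as NADH absorbance decrease at 340 nm, to give 50% inhibitory concentrations.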

Test [5] addresses T2, Dihydropteridine reductase. Put plainly: Inhibitory activity against human liver Dihydropteridine reductase enzyme using 10 uM qBH2 and 50 uM NADH assays. The note with it: read-out: I50. In a few lines: as §2
In test [6] the target is T2, Dihydropteridine reductase. Put plainly: Inhibitory activity against human liver Dihydropteridine reductase using 10 uM qBH2 and 50 uM NADH assays. The note with it: read-out: I50. The procedure, abridged:
as §2

In test [7] the target is T2, Dihydropteridine reductase. Put plainly: Noncompetitive Iinhibitory activity against human liver DHPR enzyme.

Turning to `CC(=O)N1CC=C(c2ccc(O)c(O)c2)CC1`, the figures for the pIC50 in test [1] and in test [2] were 6.60 and 6.55, respectively.
`CN1CC=C(c2ccc(Cl)cc2)CC1`: the pIC50 in test [1] is 2.19; in test [2], 2.57.
Take `COc1ccc(-c2ccncc2)cc1OC`: the pIC50 in test [1] was 2.70; in test [2], 2.28.
As for `Oc1ccc(-c2ccncc2)cc1O`, the pIC50 in test [1] was 6.55; in test [2], 6.42.
The corresponding values for `Oc1ccc(C2CCNCC2)cc1O` are 4.42 and 4.36.
In test [3], `CN1CCC(c2ccc(O)c(O)c2)CC1` showed a negative logarithm of the Ki (pKi) of 4.13. Further, the pIC50 in test [1] is 4.22; in test [2], 4.38.
With `Oc1ccc(C2=CCNCC2)cc1O`, the values for the pIC50 in test [1] and in test [2] were 5.72 and 5.44, respectively.
In the case of `COc1cc(C2CCN(C)CC2)ccc1O`, the figures for the pIC50 in test [1] and in test [2] were 4.70 and 4.72, respectively.
As to `c1ccc(-c2ccncc2)cc1`, the pIC50 in test [1] is 2.72; in test [2], 2.62.
For `C=CC[n+]1ccc(-c2ccccc2)cc1`, the values for the pIC50 in test [1] and in test [2] were 2.13 and 2.03, respectively.
The corresponding values for `COc1cc(C2=CCN(C)CC2)ccc1O` are 5.24 and 5.03.
The corresponding values for `CC(=O)N1CCC(c2ccc(O)c(O)c2)CC1` are 5.51 and 5.28.
As for `COc1cc(C2=CCN(C(C)=O)CC2)ccc1O`, the pIC50 was 4.04 in test [1] and 5.30 in test [2].
For `COc1ccc(C2=CCN(C(C)=O)CC2)cc1OC`, the pIC50 in test [1] was 2.64; in test [2], 2.96.
For `Clc1ccc(C2=CCNCC2)cc1`, in that order: 2.40 and 2.47.
As for `C1=C(c2ccccc2)CCNC1`, the pIC50 in test [1] is 2.18; in test [2] it was 1.92.
Take `CN1CC=C(c2ccccc2)CC1`: the pIC50 is 2.08 in test [4], 2.34 in test [1], 2.52 in test [2] and 2.14 in test [5].
With `C[n+]1ccc(-c2ccccc2)cc1` [listing 1 of 2 here], the pIC50 was 1.92 in test [1] and 2.00 in test [2].
On to `COc1cc(C2=CCNCC2)ccc1O`, for which the pIC50 in test [2] is 5.14.
Consider `CN1CC=C(c2ccc(O)c(O)c2)CC1`, for which the pIC50 in test [4] is 5.92; in test [6], 5.85; in test [1] it was 5.60; in test [2], 5.47. Moreover, the negative logarithm of the Ki (pKi) in test [3] was 5.48.
Regarding `C[n+]1ccc(-c2ccc(O)c(O)c2)cc1`, the pKi in test [3] is 5.72. For the same molecule, the pIC50 was 5.80 in test [1] and 6.20 in test [2].
In the case of `CN1CC=C(c2ccc(O)cc2)CC1`, the negative-log Ki (pKi) in test [7] was 5.55. The pIC50 was 5.59 in test [1] and 5.52 in test [2].
For the molecule `COc1cc(C2CCN(C(C)=O)CC2)ccc1O`, the results for the pIC50 in test [1] and in test [2] were 5.36 and 4.57, respectively.
In the case of `Oc1ccc(C2=CCNCC2)cc1`, the pIC50 in test [1] is 5.47; in test [2], 5.23.
The corresponding values for `CN1CCC(c2ccccc2)CC1` are 1.92 and 1.64.
The corresponding values for `C[n+]1ccc(-c2ccccc2)cc1` [listing 2 of 2 here] are 2.47 and 2.25.
